In ChEMBL document CHEMBL3352211, “Ganoboninketals A-C, Antiplasmodial 3,4-seco-27-Norlanostane Triterpenes from Ganoderma boninense Pat” (J Nat Prod, 2014) one finds Activity and IC50 data, which are given here for five molecules.

One may read the IC50 as the concentration needed to halve the response being measured.

Series [1] has as its system RAW264.7. Nature of the series: Cytotoxicity against mouse RAW264.7 cells assessed as reduction in cell viability at 200 uM. The class given is cell-based. As to conditions: raw264.7, 200 µM.
Another series has as its system Plasmodium falciparum. Kind of series: Antiplasmodial activity against Plasmodium falciparum 3D7 infected in human RBC assessed as reduction in parasitemia after 48 hrs by fluorescence assay. The format is functional, organism-based. As to conditions: 3D7, 48 h. In a few lines:
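P. falciparum 3D7 was grown in human RBCs in Albumax II-supplemented RPMI 1640. Assay cultures at 2% hematocrit and 1% parasitemia were exposed to compounds (DMSO solvent) for about 48 h at 37 °C. Parasite DNA was labelled with PicoGreen in TE buffer pH 7.5 with 2% Triton X-100 for 30 min in the dark and read at ex 485 / em 538 nm. IC50 came from linear interpolation; three independent experiments, each in triplicate.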

The test system of series [2] is RAW264.7. Nature of the series: Antiinflammatory activity in mouse RAW264.7 cells assessed as inhibition of NO production after 24 hrs by Griess assay. As to conditions: RAW264.7, 24 h. The class given is functional, cell-based. In a few lines:
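RAW 264.7 mouse macrophages were kept in RPMI 1640 with 10% heat-inactivated FBS, penicillin and streptomycin at 37 °C and 5% CO2. They were seeded at 5 × 10^5 cells/mL. After 1 h, LPS (1 mg/mL as printed) and graded compound concentrations (DMSO solvent) were added for 24 h. Supernatant NO was measured by Griess reaction.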
(The Griess reaction detects nitrite, a stable product of nitric oxide.)

In a further series the test system is HeLa. Nature of the series: Cytotoxicity against human HeLa cells assessed as reduction in cell viability after 72 hrs by MTT assay. The format is functional, cell-based. Put shortly:
(§1)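 Cells were exposed to compounds (DMSO solvent) for 72 h at 37 °C in 5% CO2. MTT (0.5 mg/mL in medium) was added for 4 h, and formazan was dissolved in DMSO and read at 540 nm. Inhibition rates were plotted against concentration to give IC50 (±SD); three independent experiments, each in triplicate.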

The next series deals with A549. Nature of the series: Cytotoxicity against human A549 cells assessed as reduction in cell viability after 72 hrs by MTT assay. As to conditions: A549, 72 h. The class given is functional, cell-based. In a few lines: as §1
A general note: Tetrazolium dyes change colour on reduction, which living cells bring about.

Molecules are shown by their SMILES.

As for `C=C(C)[C@@H]1C[C@H](OC(C)=O)C2=C(C(=O)C[C@]34CO[C@@]5(CC)CC[C@](C)(O5)[C@H]3CC[C@@]24C)[C@@]1(C)CCC(=O)OC`, the Activity result in the series on RAW264.7 [1] is recorded as “Non-toxic”. For the same molecule, the half-inhibitory concentration (IC50) is 4 µM in the series on Plasmodium falciparum, 98.3 µM in the series with RAW264.7 [2], more than 100 µM in the series on HeLa and 47.6 µM in the series with A549.

As to `C=C(C)[C@@H]1CC(=O)C2=C(C(=O)C[C@]34CO[C@@]5(CC)CC[C@](C)(O5)[C@H]3CC[C@@]24C)[C@@]1(C)CCC(=O)OC`, the Activity entry in the series on RAW264.7 [1] is reported as “Non-toxic”. The half-maximal inhibitory concentration (IC50) in the series on Plasmodium falciparum is 7.9 µM; with RAW264.7 [2], 24.3 µM; in the series on HeLa, 65.5 µM; with A549, more than 100 µM.

As to `C=C(C)[C@@H]1C[C@H](OC(C)=O)[C@]23OC[C@]4(CC(=O)[C@@H]2[C@@]1(C)CCC(=O)OC)[C@@]3(C)CC[C@@]41O[C@@]2(CC)CC[C@]1(C)O2`, the Activity entry with RAW264.7 [1] is “Non-toxic”. In addition, the 50% inhibitory concentration (IC50) in the series with Plasmodium falciparum was 1.7 µM; in the series with RAW264.7 [2], 60.9 µM; with HeLa, more than 100 µM; in the series on A549, 35.8 µM.

Turning to `C[C@@H]1CC[C@H]2[C@@H](C)C(=O)O[C@@H]3O[C@@]4(C)CC[C@@H]1[C@]32OO4` [ARTEMISININ], the IC50 in the series with Plasmodium falciparum was 0.0304 µM.

In the case of `C[C@]12CCC(=O)C=C1CC[C@@H]1[C@@H]2[C@@H](O)C[C@@]2(C)[C@H]1CC[C@]2(O)C(=O)CO` [HYDROCORTISONE], the half-inhibitory concentration (IC50) in the series on RAW264.7 [2] came to 53.7 µM.
